APP 5'UTR act: activators of APP 5'UTR luciferase reporter, primary screen, SH-SY5Y cells. SH-SY5Y APP 5'UTR luciferase reporter, luminescence; zero percent = DMSO vehicle wells. activation, % at 2 µM. actives 1% (n = 190,000). AID 1276, 2008;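 active = activation above a set limit, based on mean plus 3 SD of controls, cut at about 140% in these data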
NF-kB expr up: activators of NF-kB expression in neurons, primary screen, cell-based, HTS; human neuronal cells, NF-kB reporter expression; active compounds read high; fold change at 12.5 µM; actives 1.6% (n = 190,000); in the data active = fold change above about 3.3
STAT3 act-1: IL-6 driven STAT3 reporter potentiators, primary screen, U3A cells, luciferase, luminescence, MLSCN library | IL-6 STAT3-luciferase reporter; 100% = signal with IL-6 EC80 alone | activation (% of control), % at 5.6 µM | actives 0.91% (n = 190,000);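 active = activation above the screen-wide mean of compound activation plus 3 SD, cut at about 130% in these data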;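 note: 0% = background luminescence of wells with medium and substrate only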
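Detection: reporter luminescence signal / Assay system: STAT1-lacking human U3A cells, STAT3 luciferase reporter / Incubation: compound pre-incubation 1 h before IL-6, then 6 h stimulation at 37 °C / Control set: IL-6-only high control / Read-out: % activation relative to IL-6 control / Probe or stimulus: Interleukin-6, 33 ng/mL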
STAT1 act-1: STAT1 signaling activators, primary screen, cell-based, HTS, luciferase reporter; actives 2.6% (n = 200,000); NIH 3T3 STAT1-luciferase reporter, IFN-gamma, luminescence; 100% = IFN-gamma alone, no compound; activation (% of control), % at 5.5 µM;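 active = activation above the screen-wide mean activation plus 3 SD, cut at about 130% in these data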;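 note: raw ratio to IFN-gamma control signal so 100% means no change and 0% no light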
STAT3 inh: IL-6 driven STAT3 reporter inhibitors, primary screen, U3A cells, luciferase, luminescence, MLSCN library. IL-6 STAT3-luciferase reporter; host cell line lacks STAT1. actives 0.89% (n = 190,000). inhibition, % at 5.5 µM;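 active = inhibition above the mean inhibition across all screened compounds plus 3 SD, cut at about 44% in these data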;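 note: 0% = DMSO only wells and 100% = 100 µM nifuroxazide control wells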
STAT1 inh: STAT1 signaling inhibitors, primary screen, cell-based, HTS, luciferase reporter. NIH 3T3 STAT1-luciferase reporter, IFN-gamma, luminescence. inhibition, % at 5.5 µM. actives 0.35% (n = 200,000). AID 920, 2007;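 active = inhibition above a set limit, the mean inhibition across all tested compounds plus 3 SD, cut at about 34% in these data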;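 note: 0% = IFN-gamma with DMSO and 100% = IFN-gamma with 300 µM nifuroxazide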
STAT3 act-2: STAT3 reporter potentiators, retest of hits, confirmation, U3A cells, luciferase, luminescence | shares compounds with STAT3 act-1 | IL-6 potentiation; U3A cells lack STAT1; 100 means same as IL-6 alone | potentiation (% of control), % at 5.7 µM | actives 64% (n = 1,200) | AID 1267, 2008;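 active = percent activation of the STAT3 luciferase reporter above a set limit taken from the earlier primary screen, cut at about 130% in these data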;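 note: 0% = background signal of medium plus substrate and 100% = median of IL-6 with DMSO wells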
NFkB act STAT3ct: NF-kB reporter activators in human cells, counter-screen for STAT3 activator project | activation (% of control), % at 5.7 µM | actives 11% (n = 1,200) | AID 1309, 2008 | NF-kappaB reporter activation | shares compounds with STAT3 act-1; in the data active = activation above about 120%;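 note: reporter induced by TNF-alpha stimulation; 100% = median of stimulated DMSO wells and 0% = no signal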
STAT1 act-2: STAT1 reporter activators, IFN-gamma induced, counter-screen for STAT3 activator project, cell-based, NIH 3T3, luciferase luminescence. actives 13% (n = 1,200). activation (% of control), % at 5.7 µM. NIH 3T3 STAT1-luciferase reporter. AID 1318, 2008. shares compounds with STAT3 act-1;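 active = activation above the solvent-only control well mean plus 3 SD, set per screening run, cut at about 120% in these data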;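 note: 100% = IFN-gamma with DMSO median signal so 100% means no change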
* = called active by the depositor; / = no result shown. The list is not random: actives were taken first. Their share in the collection is about 5.1%.

SMILES | APP 5'UTR act | NF-kB expr up | STAT3 act-1 | STAT1 act-1 | STAT3 inh | STAT1 inh | STAT3 act-2 | NFkB act STAT3ct | STAT1 act-2
Cc1ccc(C)c(/C(O)=C2/C(=O)C(=O)N(CCN3CCOCC3)C2c2ccc(C)o2)c1 (centres undefined) | 6 | 0.9 | 136* | 89 | -37 | 12 | 129 | 107 | 102
Cc1ccc(S(=O)(=O)/N=C2/C=C(Sc3ncn[nH]3)C(=O)c3ccccc32)cc1 | -64 | 0.83 | 141* | 87 | -52 | 15 | 132 | 107 | 83
Cn1c(C(C#N)C(=O)c2ccco2)nc2ccccc21 (centres undefined) | 27 | 1.8 | 136* | 113 | -35 | -12 | 136* | 111 | 124*
O=[N+]([O-])c1ccc(S(=O)(=O)NCCc2ccncc2)cc1 | -6 | 1.3 | 99 | 101 | 5 | -1 | / | / | /
CCOC(=O)c1sc(-c2ccc(F)cc2)cc1N | 95 | 2.1 | 104 | 125 | -4 | -27 | / | / | /
Cc1ccc(-c2ccc(C(=O)O)c(C)n2)cc1 | 15 | 1.2 | 100 | 103 | -1 | -3 | / | / | /
Cc1ccc2[nH]c(C(=O)O)c(NC(=O)CN3CCN(c4cccc(C)c4C)CC3)c2c1 | -23 | 1.4 | 147* | 102 | -55 | -2 | 132 | 99 | 103
Cc1ccc(-c2nnc(SCC(N)=O)n2C)cc1 | -2 | 1.1 | 100 | 107 | 6 | -8 | / | / | /
C=CCNC(=O)c1ccccc1NC(=O)C1COc2ccccc2O1 (centres undefined) | 8 | 0.96 | 98 | 97 | 4 | 2 | / | / | /
COc1cccc(SCc2noc(C(=O)NCC3CCCO3)c2C(=O)O)c1 (centres undefined) | 10 | 1 | 100 | 98 | 2 | 3 | / | / | /
O=C(NC(=S)Nc1nc(-c2ccccc2)cs1)c1ccco1 | 2 | 1.5 | 139* | 98 | -37 | 0 | 140* | 103 | 95
CN(C)c1ccc(/C=C2\CCC/C(=C\c3ccccc3)C2=O)cc1 | 1 | 1 | 92 | 100 | 12 | 0 | / | / | /
CCCn1nc(C(=O)Oc2ccc3c(C)cc(=O)oc3c2)c2ccccc2c1=O | 12 | 0.9 | 90 | 93 | 15 | 8 | / | / | /
CCOC(=O)CSc1nc(-c2ccccc2)nc2c1oc1ccccc12 | -15 | 1 | 137* | 93 | -37 | 8 | 134* | 111 | 94
Cc1ccc(NC(=O)C(=O)NCc2ccc(/C=N/NC(=O)c3c(C)nc4ccccn34)o2)cc1 | 6 | 1.2 | 101 | 108 | -2 | -9 | / | / | /
Brc1ccc2ncnc(Nc3cccc4ccccc34)c2c1 | 14 | 0.48 | 147* | 75 | -42 | 28 | 163* | 97 | 88
Cc1ccc(S(=O)(=O)NC(=O)CSc2nc3ccccc3s2)cc1 | 1 | 1.1 | 141* | 104 | -45 | -4 | 124 | 100 | 100
O=C1NC(c2cccs2)Nc2sc3c(c21)CCCC3 (centres undefined) | 8 | 1.4 | 143* | 101 | -48 | -1 | 139* | 125* | 119
Cc1cc(C)c(NC(=O)CSc2nc3[nH]ncc3c(=O)[nH]2)c(C)c1 | -4 | 1.1 | 102 | 93 | -3 | 7 | / | / | /
N#C/C(=C(/O)CSc1ncn[nH]1)c1nc2ccccc2[nH]1 | -11 | 0.76 | 143* | 93 | -47 | 8 | 152* | 107 | 100
COc1cc(NC(=O)c2cc(-c3ccco3)on2)c(OC)cc1Cl | -10 | 1.4 | 165* | 104 | -75 | -5 | 145* | 101 | 97
O=C1/C(=C\c2ccco2)SC(=S)N1Cc1ccccc1 | 10 | 1.1 | 168* | 94 | -66 | 7 | 157* | 100 | 98
O=c1[nH]nc(Cc2ccc3ccccc3n2)c2ccccc12 | 28 | 1.5 | 147* | 110 | -58 | -11 | 125 | 105 | 115
CC1=C([N+](=O)[O-])C(c2cccc(Br)c2)C2=C(N1)c1ccccc1C2=O (centres undefined) | -86 | 4.5* | 175* | 111 | -76 | -12 | 149* | 149* | 110
CC1c2c([nH]c3ccccc23)CCC1C(=O)O (centres undefined) | -3 | 0.88 | 104 | 109 | -2 | -10 | / | / | /
SMILES | APP 5'UTR act | NF-kB expr up | STAT3 act-1 | STAT1 act-1 | STAT3 inh | STAT1 inh | STAT3 act-2 | NFkB act STAT3ct | STAT1 act-2
O=C(Nc1ccccc1N1CCN(C(=O)c2ccccc2)CC1)c1cc2ccccc2o1 | 1 | 0.47 | 142* | 97 | -46 | 4 | 126 | 101 | 96
O=C(Oc1c(Cl)cc(Cl)c2ccccc12)N1CCCC1 | -11 | 0.87 | 143* | 91 | -44 | 10 | 151* | 112 | 107
Cc1ccc2ncccc2c1NC(=S)NC(=O)c1ccccc1 | 29 | 1.5 | 137* | 85 | -35 | 15 | 146* | 110 | 100
CC1CCN(C(=O)C2CCC(C)(C(=O)O)C2(C)C)CC1 (centres undefined) | 1 | 1.5 | 92 | 102 | 10 | -2 | / | / | /
CN(C)C(=O)N1CCC(C(=O)NCc2cccs2)CC1 | 2 | 1.2 | 145* | 98 | -49 | 1 | 95 | 102 | 100
O=C(Nc1ccn(Cc2ccccc2)n1)c1ccc2c(c1)OCO2 | 43 | 1.8 | 108 | 123 | 1 | -25 | / | / | /
Cc1ccccc1Nc1nc(N)nc(CSc2nc3ccccc3c(=O)n2C)n1 | -7 | 0.58 | 88 | 93 | 19 | 8 | / | / | /
COc1cc(OC)c(-c2nc3ccccc3s2)cc1OC | 26 | 0.98 | 149* | 106 | -51 | -9 | 154* | 104 | 114
Clc1ccccc1OCc1nc(-c2ccc(Br)o2)no1 | 11 | 2.8 | 137* | 123 | -33 | -25 | 126 | 110 | 125*
Cc1ccc(-n2c(=S)[nH]c3sc4c(c3c2=O)CCC4)cc1 | 3 | 1 | 137* | 100 | -37 | -2 | 116 | 110 | 105
Brc1ccc(-c2cn3c(n2)CCc2ccc4cccnc4c2-3)cc1 | 8 | 0.54 | 157* | 96 | -67 | 5 | 149* | 101 | 89
